The values below come from ChEMBL document CHEMBL1121898, “Potential antiestrogens. Synthesis and evaluation of mammary tumor inhibiting activity of 1,2-dialkyl-1,2-bis(3'-hydroxyphenyl)ethanes” (1981).

Values joined by “and” are separate entries in the source; they are usually repeats but may differ in a detail not shown here. Equal values may be shown once. Active and inactive are the calls of the source.

For experiment [1], the species on record is Rattus norvegicus. The experiment in a line: Complete remission of DMBA-induced hormone-dependent mammary carcinoma tumors in rats at 9 mg. The experiment is classed as functional. The method, boiled down: (§1)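 Female SD rats bearing DMBA-induced, hormone-dependent mammary adenocarcinoma, with at least one tumor >140 mm², were grouped in tens. Dosing was sc per kg body weight: a single dose daily Monday–Thursday and a double dose Friday. Ovariectomy served as the comparison arm. Complete remission was defined as a tumor no longer palpable. Body weight and tumor area changes were also recorded.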

The species named for experiment [2] is Rattus norvegicus. The experiment is described as follows: Final number of DMBA-induced hormone-dependent mammary carcinoma tumors in rats at 9 mg. The experiment is classed as functional. The method, boiled down:
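Sprague-Dawley rats carrying DMBA-induced, hormone-dependent mammary adenocarcinoma, at least one tumor >140 mm², were placed in groups of ten. Compounds were given sc, with doses in mg/kg: a single daily dose Monday to Thursday and a double dose on Friday. Ovariectomy served as a comparator group. New tumors arising during the test were counted.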

Experiment [3] is filed under the species Rattus norvegicus. The experiment in a line: Percent change in body weight DMBA-induced hormone-dependent mammary carcinoma tumors in rats at 9 mg for 7 days. The format is functional.
For experiment [4], the species on record is Rattus norvegicus. The experiment in a line: Percent unchanged tumor size of DMBA-induced hormone-dependent mammary carcinoma tumors in rats at 4.5 mg. The experiment is classed as functional.
The species named for experiment [5] is Rattus norvegicus. The experiment is described as follows: Percent unchanged tumor size of DMBA-induced hormone-dependent mammary carcinoma tumors in ovarectiemised rats. The format is functional. The method, boiled down: (§2)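 DMBA-induced, hormone-dependent mammary adenocarcinoma in SD rats, with ovariectomy as the treatment. Rats bearing at least one tumor >140 mm² were placed in groups of ten. Tumors were counted at the start and as new tumors. Responses were scored as complete remission, partial remission (≥50% size reduction), no change or progression, with % change in tumor area and body weight.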

The species entered for experiment [6] is Rattus norvegicus. The experiment in a line: Progression of DMBA-induced hormone-dependent mammary carcinoma tumors in rats at 9 mg. The format is functional.
The species named for experiment [7] is Rattus norvegicus. The experiment is described as follows: Progression of DMBA-induced hormone-dependent mammary carcinoma tumors in ovariectomised rats. The format is functional. The method, boiled down:
as §2

Experiment [8] is filed under the species Rattus norvegicus. The experiment in a line: Initial tumor number of DMBA-induced hormone-dependent mammary carcinoma in rats at 4.5 mg. The format is functional. The method, boiled down: (§3)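 DMBA-induced, hormone-dependent mammary adenocarcinoma in SD rats. Rats bearing at least one tumor >140 mm² were placed in groups of ten. Compound was given sc as a single dose (mg/kg) daily Monday–Thursday and a double dose on Friday. Tumors were counted at the start and as new tumors; responses were scored as complete remission (not palpable), partial remission (≥50% reduction), no change or progression. Tumor area and body weight were recorded as % change.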

In experiment [9] the test system is MCF7. The experiment is described as follows: Inhibition of estrogen receptor positive MCF-7 cell proliferation as percent treated/control cell number after 10 days at 10e-6 M. The format is functional, Homo sapiens. The method, boiled down:
(§4)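 MCF-7 cells were grown in McCoy's 5a medium with fetal bovine serum stripped by DCC (0.5 h, 45 °C). Compounds were dissolved in ethanol (final ≤0.5%) and diluted in complete medium. Cells were seeded at 5×10^4 cells/plate. On day 10, three replicate plates per group were counted by Coulter counter, three counts per plate. Percent T/C = test/control. In a retest, compounds were given at 10^-7 M with 17β-estradiol at 10^-7 or 10^-8 M.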

In experiment [10] the test system is MCF7. The experiment is described as follows: Inhibition of estrogen receptor positive MCF-7 cell proliferation as percent treated/control cell number after 10 days at 10e-7 M. The format is functional, Homo sapiens. The method, boiled down:
as §4

For experiment [11], the system named is MCF7. The experiment is described as follows: Inhibition of estrogen receptor positive MCF-7 cell proliferation as percent treated/control cell number after 10 days at 10e-7 M with 10e-7 M 17-beta-estradiol. The format is functional, Homo sapiens. The method, boiled down:
as §4

Experiment [12] relates to MCF7. The experiment is described as follows: Inhibition of estrogen receptor positive MCF-7 cell proliferation as percent treated/control cell number after 10 days at 10e-8 M. The format is functional, Homo sapiens. The method, boiled down: as §4
Experiment [13] has as its system MCF7. The experiment in a line: Inhibition of estrogen receptor positive MCF-7 cell proliferation as cell number after 10 days at 10e-8 M. The experiment is classed as functional, Homo sapiens. The method, boiled down: as §4
In experiment [14] the test system is MCF7. The experiment in a line: Inhibition of estrogen receptor positive MCF-7 cell proliferation as cell number after 10 days at 10e-9 M. The format is functional, Homo sapiens. The method, boiled down: as §4
The test system of experiment [15] is MCF7. The experiment is described as follows: Inhibition of estrogen receptor positive MCF-7 cell proliferation as percent treated/control cell number after 10 days at 10e-9 M. The format is functional, Homo sapiens. The method, boiled down: as §4
Experiment [16] deals with MCF7. The experiment in a line: Inhibition of estrogen receptor positive MCF-7 cell proliferation as cell number after 10 days at 10e-6 M. The experiment is classed as functional, Homo sapiens. The method, boiled down:
as §4

The subject of experiment [17] is MCF7. The experiment is described as follows: Inhibition of estrogen receptor positive MCF-7 cell proliferation as cell number after 10 days at 10e-7 M and 10e-8 M 17-beta-estradiol. The experiment is classed as functional, Homo sapiens. The method, boiled down: as §4
Experiment [18] concerns MCF7. The experiment is described as follows: (§5) Inhibition of estrogen receptor positive MCF-7 cell proliferation as cell number after 10 days at 10e-7 M. The experiment is classed as functional, Homo sapiens. The method, boiled down:
as §4

Experiment [19] deals with MCF7. Described as §5. The experiment is classed as functional, Homo sapiens. The method, boiled down:
as §4
The source holds these as a separate data set.

The species entered for a further experiment is Mus musculus. The experiment is described as follows: Vaginal cornification test in mice at 0 ug; predominant cellular component leucocytes (diestrus). The experiment is classed as functional, organism-based. The method, boiled down:
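Female NMRI mice (~15 g) were ovariectomized; castration was confirmed at 10 days by leucocyte smears. Mice were primed with estradiol 3-benzoate 0.2 μg, and only responders showing estrus were kept. Groups of three received sc test compound in 0.1 mL olive oil daily for 3 days. Saline vaginal smears were taken 6, 24, 30, 48 and 54 h after the last dose and scored by Allen-Doisy.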

The target in experiment [20] is T1, Estrogen receptor (Mus musculus) (UniProt O08537+P19785). The experiment in a line: Estrogenic activity in uterotrophic test in mice at 1500 ug. The format is functional. The method, boiled down: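 Uterine growth stimulation in immature female NMRI mice, 20 days old (14.5 ± 1.2 g), 10 per group. Test compound in 0.1 mL olive oil was given sc daily for 3 days. Uteri were excised 24 h after the final injection and weighed. Effect is reported as mean ± SD.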
T1 sequence (O08537 whole entry, looked up): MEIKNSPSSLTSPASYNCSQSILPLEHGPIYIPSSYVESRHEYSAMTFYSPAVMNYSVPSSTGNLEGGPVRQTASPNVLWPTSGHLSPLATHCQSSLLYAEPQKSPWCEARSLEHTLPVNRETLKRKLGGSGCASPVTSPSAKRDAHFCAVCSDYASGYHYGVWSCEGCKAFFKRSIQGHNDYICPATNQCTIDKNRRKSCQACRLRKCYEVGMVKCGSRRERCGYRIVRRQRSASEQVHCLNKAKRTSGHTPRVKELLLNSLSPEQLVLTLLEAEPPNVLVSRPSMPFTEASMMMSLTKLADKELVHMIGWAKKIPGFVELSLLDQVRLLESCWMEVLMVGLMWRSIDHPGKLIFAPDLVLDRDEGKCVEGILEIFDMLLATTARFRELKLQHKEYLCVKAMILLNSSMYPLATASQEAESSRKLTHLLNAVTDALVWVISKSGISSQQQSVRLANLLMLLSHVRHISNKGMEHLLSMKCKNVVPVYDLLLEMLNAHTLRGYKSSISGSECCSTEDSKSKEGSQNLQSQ
T1 sequence (P19785 whole entry, looked up): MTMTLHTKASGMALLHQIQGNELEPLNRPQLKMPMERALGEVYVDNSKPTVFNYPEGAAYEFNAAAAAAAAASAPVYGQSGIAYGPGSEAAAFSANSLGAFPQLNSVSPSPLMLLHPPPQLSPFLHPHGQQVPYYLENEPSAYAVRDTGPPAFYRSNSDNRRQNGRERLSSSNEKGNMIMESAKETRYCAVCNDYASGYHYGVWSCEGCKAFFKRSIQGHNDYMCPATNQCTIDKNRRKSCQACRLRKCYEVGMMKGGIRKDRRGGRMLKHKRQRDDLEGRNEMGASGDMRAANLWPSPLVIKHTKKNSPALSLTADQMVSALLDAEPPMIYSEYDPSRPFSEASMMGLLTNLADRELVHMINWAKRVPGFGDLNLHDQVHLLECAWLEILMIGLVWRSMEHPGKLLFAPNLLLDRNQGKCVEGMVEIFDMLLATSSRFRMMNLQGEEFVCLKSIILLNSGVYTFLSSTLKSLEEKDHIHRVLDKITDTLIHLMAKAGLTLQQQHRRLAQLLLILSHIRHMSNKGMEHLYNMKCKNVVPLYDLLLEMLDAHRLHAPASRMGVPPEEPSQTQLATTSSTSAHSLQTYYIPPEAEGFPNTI

Experiment [21] deals with T1, Estrogen receptor (Mus musculus). The experiment in a line: Estrogenic activity in uterotrophic test in mice at 900 ug. The format is functional. The method, boiled down:
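Immature (20-day-old) female NMRI mice, 14.5 ± 1.2 g, randomized into groups of 10. Given the test compound sc daily for 3 days in 0.1 mL olive oil. Uteri removed 24 h after the last injection; uterine weight taken as the read-out, means ± SD. Dose in μg.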

Experiment [22] relates to MCF7. The experiment in a line: Inhibition of estrogen receptor positive MCF-7 cell proliferation as percent treated/control cell number after 10 days at 10e-7 M and 10e-8 M 17-beta-estradiol. The experiment is classed as functional, Homo sapiens. The method, boiled down: as §4
The subject of experiment [23] is Estrogen receptor (Bos taurus). The experiment is described as follows: Displacement of [3H]estradiol from calf estrogen receptor.
The species named for experiment [24] is Rattus norvegicus. The experiment is described as follows: Complete remission of DMBA-induced hormone-dependent mammary carcinoma tumors in rats at 4 mg. The experiment is classed as functional. The method, boiled down:
as §1

The species entered for experiment [25] is Rattus norvegicus. The experiment is described as follows: Partial remission of DMBA-induced hormone-dependent mammary carcinoma tumors in rats at 2 mg. The format is functional. The method, boiled down:
as §3

The species entered for experiment [26] is Rattus norvegicus. The experiment is described as follows: Percent change in body weight DMBA-induced hormone-dependent mammary carcinoma tumors in rats at 18 mg for 7 days. The experiment is classed as functional. Conditions: in the assay text read “at 1 mg” for “at 18 mg”. The method, boiled down: as §3
The species named for experiment [27] is Rattus norvegicus. The experiment is described as follows: Percent unchanged tumor size of DMBA-induced hormone-dependent mammary carcinoma tumors in rats at 1 mg. The format is functional.
The species entered for experiment [28] is Rattus norvegicus. The experiment in a line: Progression of DMBA-induced hormone-dependent mammary carcinoma tumors in rats at 1 mg. The format is functional.
Experiment [29] is filed under the species Rattus norvegicus. The experiment in a line: Complete remission of DMBA-induced hormone-dependent mammary carcinoma tumors in rats at 1 mg. The experiment is classed as functional. The method, boiled down: as §1
For experiment [30], the species on record is Rattus norvegicus. The experiment in a line: Initial tumor number of DMBA-induced hormone-dependent mammary carcinoma in rats at 4 mg. The format is functional. The method, boiled down: as §3
The target in experiment [31] is T1, Estrogen receptor (Mus musculus). The experiment is described as follows: Inhibitory activity in mouse uterine weight test at 5 ug (experiment 1). The experiment is classed as functional. The method, boiled down: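 Antiuterotrophic (Dorfman) assay in immature 20-day-old female NMRI mice, groups of 10. Uterine growth was stimulated with estrone (0.1 μg) and the test compound was given alongside it, sc daily for 3 days in 0.1 mL olive oil. Uteri were taken 24 h after the last dose. Uterine weight is reported as means ± SD and inhibition as % of the estrone-stimulated response.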

As to `CCCC(c1cccc(O)c1)C(CCC)c1cccc(O)c1` (stereo unspecified), the Tumors in the experiment filed under Rattus norvegicus [1] is on record as 52%; in the experiment filed under Rattus norvegicus [4], 27%; in the experiment listed under Rattus norvegicus [5], 0%; in the experiment filed under Rattus norvegicus [6] it was 17%; in the experiment filed under Rattus norvegicus [7], 0%. For the same compound, the No. of tumors in the experiment filed under Rattus norvegicus [2] is 1; in the experiment filed under Rattus norvegicus [8], 16. Also, the Change in the experiment listed under Rattus norvegicus [3] is listed as -2.7%. The T/C is 53% with MCF7 [9]; 66% and 68% in the experiment with MCF7 [10]; 84% in the experiment with MCF7 [11]; 78% in the experiment with MCF7 [12]; 71% in the experiment with MCF7 [15]; 93% in the experiment with MCF7 [22]. Moreover, the Cell number with MCF7 [13] was found to be 34300; in the experiment on MCF7 [14], 30700; with MCF7 [16], 23300; with MCF7 [17], 6100; with MCF7 [18], 4300; in the experiment on MCF7 [19], 29700. Besides, the outcome in the experiment filed under Mus musculus was inactive. Also, the figures for the Effect in [20] and in experiment [21] were 28 and 28.7, respectively. In addition, the Ka in [23] amounted to 9.1e+07 M⁻¹.

For the compound `CCC(c1cccc(O)c1)C(CC)c1cccc(O)c1` (stereo in doubt; 20), the Tumors in the experiment listed under Rattus norvegicus [24] amounted to 46%; in the experiment listed under Rattus norvegicus [25], 30%; in the experiment filed under Rattus norvegicus [27] it was 35%; in the experiment filed under Rattus norvegicus [28], 29%; in the experiment filed under Rattus norvegicus [29] it was 21%. Also, the Change in the experiment filed under Rattus norvegicus [26] is given as -1.6%. In addition, the T/C in the experiment with MCF7 [9] was 27%; with MCF7 [10], 70% and 63%; in the experiment on MCF7 [11], 84%; in the experiment on MCF7 [12] it was 64%; in the experiment with MCF7 [15], 73%; in the experiment on MCF7 [22], 78%. In addition, the Cell number in the experiment on MCF7 [13] was found to be 27900; in the experiment with MCF7 [14], 32100; in the experiment with MCF7 [16], 11900; with MCF7 [17], 5100; in the experiment on MCF7 [18], 4700; with MCF7 [19], 27700. The outcome in the experiment filed under Mus musculus was inactive. This compound also returned a No. of tumors in the experiment listed under Rattus norvegicus [30] of 37. Besides, in experiment [31], the inhibition was found to be 53%. The Ka in experiment [23] was 2e+08 M⁻¹.
